biological target: Serine/threonine-protein kinase B-raf (Homo sapiens, UniProt P15056); assay: Inhibition of human wild type B-Raf kinase assessed as change in ATP consumption by luciferase-luiferin-coupled chemiluminescent assay
Summary of the method: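 Wild-type B-Raf enzyme pre-incubated with compound 30 min at 30 °C, then ATP plus unactivated MEK1 substrate added and reacted 1 h at 30 °C. ADP-Glo reagent 40 min at 27 °C, then kinase detection reagent 30 min at 27 °C, luminescence read. IC50 fitted from inhibition rates; mean of two experiments.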

Chain of Serine/threonine-protein kinase B-raf (P15056 whole entry): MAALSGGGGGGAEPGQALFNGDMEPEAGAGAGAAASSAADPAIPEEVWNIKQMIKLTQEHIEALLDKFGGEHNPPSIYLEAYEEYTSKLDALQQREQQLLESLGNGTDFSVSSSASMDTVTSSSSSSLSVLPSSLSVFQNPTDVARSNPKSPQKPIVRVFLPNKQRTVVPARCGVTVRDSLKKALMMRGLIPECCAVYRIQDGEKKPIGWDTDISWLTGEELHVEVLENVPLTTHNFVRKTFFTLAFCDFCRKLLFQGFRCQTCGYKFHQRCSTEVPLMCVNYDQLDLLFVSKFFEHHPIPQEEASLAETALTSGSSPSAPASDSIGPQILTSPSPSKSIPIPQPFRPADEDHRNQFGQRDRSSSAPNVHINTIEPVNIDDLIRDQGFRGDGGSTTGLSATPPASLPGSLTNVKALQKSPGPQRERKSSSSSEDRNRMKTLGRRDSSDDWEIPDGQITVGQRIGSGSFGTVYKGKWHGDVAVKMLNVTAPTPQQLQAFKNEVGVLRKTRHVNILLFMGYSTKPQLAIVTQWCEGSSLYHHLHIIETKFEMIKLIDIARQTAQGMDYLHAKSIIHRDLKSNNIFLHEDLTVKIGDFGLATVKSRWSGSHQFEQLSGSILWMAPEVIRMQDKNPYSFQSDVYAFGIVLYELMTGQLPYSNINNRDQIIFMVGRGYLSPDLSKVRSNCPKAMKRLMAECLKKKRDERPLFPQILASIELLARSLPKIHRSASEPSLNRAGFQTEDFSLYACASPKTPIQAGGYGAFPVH

SMILES | IC50 [µM]
CCCNS(=O)(=O)c1ccc2[nH]c3c(C(N)=O)nccc3c2c1 | 28.5
CCN(CC)CCCNS(=O)(=O)c1ccc2[nH]c3c(C(N)=O)nccc3c2c1 | 2.81
NC(=O)c1nccc2c1[nH]c1ccc(S(=O)(=O)NCCCO)cc12 | 20.5
CC(O)CNS(=O)(=O)c1ccc2[nH]c3c(C(N)=O)nccc3c2c1 (stereo not drawn) | 22
CN(C)CCCNS(=O)(=O)c1ccc2[nH]c3c(C(N)=O)nccc3c2c1 | 1.62
COC(CNS(=O)(=O)c1ccc2[nH]c3c(C(N)=O)nccc3c2c1)OC | 91.5
NC(=O)c1nccc2c1[nH]c1ccc(S(=O)(=O)NCC(O)CO)cc12 (stereo not drawn) | 45.1
NC(=O)c1nccc2c1[nH]c1ccc(S(=O)(=O)NCCO)cc12 | 23.7
COCCCNS(=O)(=O)c1ccc2[nH]c3c(C(N)=O)nccc3c2c1 | 22.7
NC(=O)c1nccc2c1[nH]c1ccc(S(=O)(=O)NC3CC3)cc12 | 9.07
NS(=O)(=O)c1ccc2[nH]c3cnccc3c2c1 | 2.49
CC(=O)NS(=O)(=O)c1ccc2[nH]c3cnccc3c2c1 | 59.1

Next, values leading:

IC50 [µM] | SMILES
2.74 | NC(=O)c1nccc2c1[nH]c1ccc(S(=O)(=O)Nc3ccccc3)cc12
20.5 | Cc1ccc(NS(=O)(=O)c2ccc3[nH]c4c(C(N)=O)nccc4c3c2)cc1
8.89 | NC(=O)c1nccc2c1[nH]c1ccc(S(=O)(=O)Nc3ccc(F)cc3)cc12
3.76 | NC(=O)c1nccc2c1[nH]c1ccc(S(=O)(=O)Nc3ccccn3)cc12
7.48 | NC(=O)c1nccc2c1[nH]c1ccc(S(=O)(=O)Nc3nccs3)cc12
2.12 | NC(=O)c1nccc2c1[nH]c1ccc(S(N)(=O)=O)cc12
